Calls of active or inactive are those of the source. The calls are words filed in the database; no cut-off is given here.
Key:
Rattus norvegicus [1] = experiment: Hypolipidemic activity in Sprague-Dawley rat assessed as decrease in serum cholesterol at 10 mg/kg/day, po after 22 to 24 hrs by Liebermann-Burchard reaction (reference value: 100 +/- 8%); assay type: functional
Procedure, shortened: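 Male Sprague-Dawley rats were kept on rodent chow with water ad libitum. Compounds were suspended and homogenized in 1% CMC-water and given by oral intubation once daily at 11:00 a.m., with doses based on weekly body weights. Tail-vein blood was taken 22-24 h after dosing into nonheparinized microcapillary tubes and centrifuged 3 min. Serum cholesterol (mg %) was measured on duplicate 30-μl non-hemolyzed samples by a modified Liebermann-Burchard reaction.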

Liver microsome = experiment: Hypolipidemic activity in rat liver microsomes assessed as inhibition of incorporation of [1,3-14C]glycerol 3-phosphate ino neutral lipid at 0.5 to 5 mM; assay type: functional
Procedure, shortened: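 Rat liver microsomes were incubated with sn-[1,3-14C]glycerol 3-phosphate in the presence of ATP, palmitate, CoA and Mg2+. Label incorporated into neutral lipid (diglyceride + triglyceride) was measured, and phosphatidic acid accumulation was also followed.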

Rattus norvegicus [2] = species on record: Rattus norvegicus; experiment: Inhibition of rat phosphatidate phosphohydrolase in liver microsomes assessed as reduction in enzyme activity at 2 mmol
Rattus norvegicus [3] = experiment: Hypolipidemic activity in Sprague-Dawley rat assessed as decrease in serum triglyceride at 10 mg/kg, po qd for 1 week (reference value: 100 +/- 5.3%); assay type: functional; details: 168 h
Rattus norvegicus [4] = experiment: Hypolipidemic activity in Sprague-Dawley rat assessed as decrease in serum triglyceride at 50 mg/kg, po qd for 1 week (reference value: 100 +/- 5.3%); assay type: functional; details: 168 h
Rattus norvegicus [5] = experiment: Hypolipidemic activity in Sprague-Dawley rat assessed as decrease in serum triglyceride at 100 mg/kg, po qd for 1 week (reference value: 100 +/- 5.3%); assay type: functional; details: 168 h
Rattus norvegicus [6] = experiment: Hypolipidemic activity in Sprague-Dawley rat assessed as decrease in liver triglyceride at 10 mg/kg, po qd for 1 week (reference value: 100 +/- 8.4%); assay type: functional; details: 168 h
Rattus norvegicus [7] = experiment: Toxicity in Sprague-Dawley rat assessed as change in body weight at 10 to 100 mg/kg, po; assay type: organism-based; parameters: dose 10-100 mg/kg, route oral; details: in vivo
Procedure, shortened: (§1)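 Male Sprague-Dawley rats received 10-100 mg/kg orally once daily for 7 days as a 1% CMC-water suspension. Body weight gain, food intake and deaths were monitored.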

Rattus norvegicus [8] = experiment: Toxicity in Sprague-Dawley rat assessed as change in food intake at 10 to 100 mg/kg, po; assay type: organism-based; parameters: dose 10-100 mg/kg, route oral; details: in vivo; procedure, shortened: as §1
Rattus norvegicus [9] = experiment: Hypolipidemic activity in Sprague-Dawley rat assessed as liver triglyceride level at 100 mg/kg, po qd for 1 week (reference value: 100 +/- 8.4%); details: 168 h
Rattus norvegicus [10] = experiment: Hypolipidemic activity in Sprague-Dawley rat assessed as change in liver triglyceride at 50 mg/kg, po qd for 1 week (reference value: 100 +/- 8.4%); details: 168 h
Rattus norvegicus [11] = experiment: Hypolipidemic activity in Sprague-Dawley rat assessed as incorporation of [1,3-14C]glycerol in liver phospholipid at 10 mg/kg, po qd for 1 week (reference value: 100 +/- 8.3%); details: 168 h
Rattus norvegicus [12] = experiment: Hypolipidemic activity in Sprague-Dawley rat assessed as incorporation of [1,3-14C]glycerol in liver phospholipid at 100 mg/kg, po qd for 1 week (reference value: 100 +/- 8.3%); details: 168 h
Rattus norvegicus [13] = experiment: Hypolipidemic activity in Sprague-Dawley rat assessed as inhibition of incorporation of [1,3-14C]glycerol in liver triglyceride at 10 mg/kg, po qd for 1 week (reference value: 100 +/- 8.4%); values are per cent of control; details: 168 h
Rattus norvegicus [14] = experiment: Hypolipidemic activity in Sprague-Dawley rat assessed as inhibition of incorporation of [1,3-14C]glycerol in liver triglyceride at 50 mg/kg, po qd for 1 week (reference value: 100 +/- 8.4%); values are per cent of control; details: 168 h
Rattus norvegicus [15] = experiment: Hypolipidemic activity in Sprague-Dawley rat assessed as inhibition of incorporation of [1,3-14C]glycerol in liver phospholipid at 50 mg/kg, po qd for 1 week (reference value: 100 +/- 8.3%); values are per cent of control; details: 168 h
Rattus norvegicus [16] = experiment: Hypolipidemic activity in Sprague-Dawley rat assessed as inhibition of incorporation of [1,3-14C]glycerol in liver triglyceride at 100 mg/kg, po qd for 1 week (reference value: 100 +/- 8.4%); values are per cent of control; details: 168 h

**Q.** With Nc1ncnc2c1ncn2CC(O)COc1cccc(Cl)c1 (stereo unspecified) as the compound, how does the level, % of control at 10 mg/kg/day (Rattus norvegicus [1]) read?
**A.** The level, % of control at 10 mg/kg/day was 97%.

**Q.** Which level, % of control at 10 mg/kg/day (Rattus norvegicus [1]) does the source give for Cc1ccc(OCC(O)Cn2cc(C)c(=O)[nH]c2=O)cc1 (stereo unspecified) here?
**A.** The level, % of control at 10 mg/kg/day was 99%.

**Q.** Which level, % of control at 10 mg/kg/day (Rattus norvegicus [1]) does the source give for Cc1ccc(OCC(O)Cn2ccc(=O)[nH]c2=O)cc1 (stereo unspecified) here?
**A.** The level, % of control at 10 mg/kg/day was 89%.

**Q.** Which level, % of control at 10 mg/kg/day (Rattus norvegicus [1]) does the source give for Nc1ncnc2c1ncn2CC(O)CSc1ccc(Cl)cc1 (stereo unspecified) here?
**A.** The level, % of control at 10 mg/kg/day was 79%.

**Q.** Nc1ncnc2c1ncn2CC(O)COc1ccc(F)cc1 (stereo unspecified) was tested. Which level, % of control at 10 mg/kg/day (Rattus norvegicus [1]) did it give?
**A.** Its level, % of control at 10 mg/kg/day is 86%.

**Q.** How did the level, % of control at 10 mg/kg/day (Rattus norvegicus [1]) turn out when CC(=O)c1ccc(OCC(O)Cn2cnc3c(N)ncnc32)cc1 (stereo unspecified) was run?
**A.** The level, % of control at 10 mg/kg/day was 99%.

**Q.** Nc1ncnc2c1ncn2CC(O)COc1ccc(C(=O)c2ccccc2)cc1 (stereo unspecified) was tested. Which level, % of control at 10 mg/kg/day (Rattus norvegicus [1]) did it give?
**A.** Its level, % of control at 10 mg/kg/day is 118%.

**Q.** With Nc1ncnc2c1ncn2CC(O)COc1ccccc1Cl (stereo unspecified) as the compound, how does the level, % of control at 10 mg/kg/day (Rattus norvegicus [1]) read?
**A.** The level, % of control at 10 mg/kg/day was 93%.

**Q.** How did the level, % of control at 10 mg/kg/day (Rattus norvegicus [1]) turn out when Nc1ncnc2c1ncn2CC(O)COc1ccc(Br)cc1 (stereo unspecified) was run?
**A.** Its level, % of control at 10 mg/kg/day is 96%.

**Q.** With COc1ccc(OCC(O)Cn2cnc3c(N)ncnc32)cc1 (stereo unspecified) as the compound, how does the level, % of control at 10 mg/kg/day (Rattus norvegicus [1]) read?
**A.** Its level, % of control at 10 mg/kg/day is 93%.

**Q.** How did the level, % of control at 10 mg/kg/day (Rattus norvegicus [1]) turn out when Cc1cn(CC(O)COc2ccc(Cl)cc2)c(=O)[nH]c1=O (stereo unspecified) was run?
**A.** The level, % of control at 10 mg/kg/day was 96%.

**Q.** How did the level, % of control at 10 mg/kg/day (Rattus norvegicus [1]) turn out when COc1ccc(OCC(O)Cn2ccc(=O)[nH]c2=O)cc1 (stereo unspecified) was run?
**A.** The level, % of control at 10 mg/kg/day was 93%.

**Q.** O=c1ccn(CC(O)COc2ccc(Cl)cc2)c(=O)[nH]1 (stereo unspecified) was tested. Which level, % of control at 10 mg/kg/day (Rattus norvegicus [1]) did it give?
**A.** Its level, % of control at 10 mg/kg/day is 102%.

**Q.** How did the level, % of control at 10 mg/kg/day (Rattus norvegicus [1]) turn out when CC(C)(C)c1ccc(OCC(O)Cn2cnc3c(N)ncnc32)cc1 (stereo unspecified) was run?
**A.** Its level, % of control at 10 mg/kg/day is 110%.

**Q.** Which level, % of control at 10 mg/kg/day (Rattus norvegicus [1]) does the source give for Nc1ncnc2c1ncn2CC(O)COc1ccc(Cl)cc1 (stereo unspecified) here?
**A.** The level, % of control at 10 mg/kg/day was 93%.

**Q.** What about the inhibition (Liver microsome) of the same compound?
**A.** Its inhibition is “Active”.

**Q.** What about the inhibition (Rattus norvegicus [2]) of the same compound?
**A.** Its inhibition is 50%.

**Q.** What about the level, % of control at 10 mg/kg (Rattus norvegicus [3]) of the same compound?
**A.** The level, % of control at 10 mg/kg was 73%.

**Q.** What about the level, % of control at 50 mg/kg (Rattus norvegicus [4]) of the same compound?
**A.** Its level, % of control at 50 mg/kg is 38.5%.

**Q.** What about the level, % of control at 100 mg/kg (Rattus norvegicus [5]) of the same compound?
**A.** The level, % of control at 100 mg/kg was 40.3%.

**Q.** What about the level, % of control at 10 mg/kg (Rattus norvegicus [6]) of the same compound?
**A.** Its level, % of control at 10 mg/kg is 57.6%.

**Q.** What about the Activity (Rattus norvegicus [7]) of the same compound?
**A.** The Activity was “Non-toxic”.

**Q.** What about the Activity (Rattus norvegicus [8]) of the same compound?
**A.** Its Activity is “Non-toxic”.

**Q.** What about the level, % of control at 100 mg/kg (Rattus norvegicus [9]) of the same compound?
**A.** Its level, % of control at 100 mg/kg is 345%.

**Q.** And the level, % of control at 50 mg/kg (Rattus norvegicus [10])?
**A.** Its level, % of control at 50 mg/kg is 252%.

**Q.** And the level, % of control at 10 mg/kg (Rattus norvegicus [11])?
**A.** Its level, % of control at 10 mg/kg is 74.9%.

**Q.** What about the level, % of control at 100 mg/kg (Rattus norvegicus [12]) of the same compound?
**A.** The level, % of control at 100 mg/kg was 36.7%.

**Q.** What about the level, % of control at 10 mg/kg (Rattus norvegicus [13]) of the same compound?
**A.** The level, % of control at 10 mg/kg was 36.7%.

**Q.** And the level, % of control at 50 mg/kg (Rattus norvegicus [14])?
**A.** Its level, % of control at 50 mg/kg is 29%.

**Q.** What about the level, % of control at 50 mg/kg (Rattus norvegicus [15]) of the same compound?
**A.** The level, % of control at 50 mg/kg was 33.5%.

**Q.** And the level, % of control at 100 mg/kg (Rattus norvegicus [16])?
**A.** Its level, % of control at 100 mg/kg is 31.8%.

Reference: ChEMBL document CHEMBL3244365, “Synthesis of potential hypolipidemic agents. Reaction of substituted phenyl 2,3-epoxypropyl ethers with adenine, uracil, and thymine” (J Med Chem, 1978)
